# Compound activity (PubChem BioAssay)
# Only some compounds are listed: those with a hit (about 2% of all), similar ones and a draw of the others.
# DNMT1 inh: DNMT1 (human) enzyme inhibition; AID 588458; DNMT1 molecular beacon, Hinp1I cleavage, fluorescence; 0.83% of 360,000 active; inhibition (reported as % activation of signal), % at 10 µM; in the data active = inhibition above about 50%
# LMPTP block: LMPTP (human) inhibition; P24666; 0.22% of 360,000 active; recombinant LMPTP-A, OMFP fluorogenic substrate, fluorescence intensity; inhibition, % at 20 µM;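 active = compounds that cut the enzyme signal by at least half of the control window in the single-dose screen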;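 note: plate controls were DMSO wells with enzyme plus substrate for no effect and substrate without enzyme for full effect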
# Target sequence (P24666 whole entry, looked up): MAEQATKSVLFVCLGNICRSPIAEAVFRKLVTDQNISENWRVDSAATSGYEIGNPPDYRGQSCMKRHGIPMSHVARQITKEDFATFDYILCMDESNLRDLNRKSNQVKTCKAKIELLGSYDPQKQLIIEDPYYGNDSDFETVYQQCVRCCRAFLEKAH
#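 Assay system: LMPTP-A phosphatase enzyme | Input: 0.625 nM enzyme | Also added: Fluorogenic phosphatase substrate OMFP at 400 µM final | Compound dosing: One test concentration per compound, 20 µM, with 3% DMSO overall | Schedule: 50 min enzyme reaction at room temperature, protected from light | Signal: Fluorescence intensity | Benchmarks: no-enzyme and uninhibited controls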
# CSN deneddyl inh: blocks human CSN-mediated cullin deneddylation; Q92905; Purified CSN, SCF-Nedd8-OG deneddylation, fluorescence polarization; inhibition, % at 12.5 µM; 0.38% of 360,000 active; AID 651999;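 active = pattern-corrected inhibition above about 35%, with an unprinted fluorescence ratio check between 0.5 and 1.5, limit read from the data, passing the limit was not always enough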;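 note: 0% = enzyme with substrate and 100% = substrate without enzyme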
# Target sequence (Q92905 whole entry, looked up, one chain of several): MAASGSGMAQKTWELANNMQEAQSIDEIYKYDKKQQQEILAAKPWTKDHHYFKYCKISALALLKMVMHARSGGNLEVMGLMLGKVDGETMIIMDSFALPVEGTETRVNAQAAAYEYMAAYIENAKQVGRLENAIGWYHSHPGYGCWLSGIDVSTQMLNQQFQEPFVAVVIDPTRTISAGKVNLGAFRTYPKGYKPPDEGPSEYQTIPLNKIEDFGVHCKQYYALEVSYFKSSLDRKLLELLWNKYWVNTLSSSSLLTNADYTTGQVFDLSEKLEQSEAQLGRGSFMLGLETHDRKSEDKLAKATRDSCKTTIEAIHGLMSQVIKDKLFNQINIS
#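 Material: human Csn5 produced in HEK293T cells; Input: enzyme 0.24 nM; Reagent: SCFSkp2-Nedd8OG substrate at 10 nM final; Dosing: 12.5 µM compound; Incubation: 90 min reaction at room temperature; Detection: fluorescence polarization of the substrate; Evaluation: % inhibition of substrate cleavage by Csn5; Control set: substrate-only high control, full reaction low control.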
# STEP inh: STEP (human) phosphatase inhibition; AID 588621; 0.25% of 360,000 active; recombinant STEP, OMFP fluorogenic substrate, fluorescence; inhibition, % at 20 µM;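 active = inhibition at 20 µM, scaled per plate between control wells, above about 37%, limit read from the data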;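 note: 0% = DMSO with enzyme and substrate and 100% = substrate only without enzyme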
#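 System: STEP phosphatase, cell-free reaction; Buffer or medium: Bis-Tris pH 6.0 buffer with DTT, detergent; Incubation: 20 min at room temperature, dark; Measured by: fluorescence, 480/540 nm.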
# SUMO1-SIM PPI: alters human SUMO1 binding to SIM partners; P63165; SUMO1 binding to a labelled peptide, TR-FRET, 1 h; inhibition, % at 20 µM; 0.33% of 360,000 active; AID 602429; in the data active = inhibition above about 37%
# Scp1 inh: blocks human Scp-1 phosphatase activity. Q9GZU7. Recombinant Scp1, phosphopeptide, malachite green phosphate absorbance. inhibition, % at 20 µM. 0.88% of 340,000 active;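 active = inhibition above about 50% at 20 µM, limit read from the data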;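 note: plate controls were DMSO wells with enzyme for no effect and wells lacking enzyme for full effect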
# Target sequence (Q9GZU7 76-261 limits assumed): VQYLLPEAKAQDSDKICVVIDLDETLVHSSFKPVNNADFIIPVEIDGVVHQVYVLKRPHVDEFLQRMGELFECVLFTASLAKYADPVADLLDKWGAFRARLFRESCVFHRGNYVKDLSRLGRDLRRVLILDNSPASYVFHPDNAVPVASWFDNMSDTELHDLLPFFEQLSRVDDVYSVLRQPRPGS
#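 Material – SCP-1 phosphatase catalytic domain, residues 76-261 · Buffer or medium – Acidic Tris acetate buffer with magnesium and detergent · Also added – Phospho 17-mer peptide substrate · Compound – single 20 µM dose, 1% DMSO · Times – 45 min room-temperature reaction, 5 min colour, 30 min stabiliser · Technique – Phosphate-binding colour reagent, absorbance read at 630 nm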
# Scp1 confirm: confirmation of human Scp-1 phosphatase inhibitors. 61% of 2,500 active. AID 540281. inhibition, % at 20 µM. shares compounds with Scp1 inh. recombinant SCP-1 catalytic domain, phosphate release, malachite green absorbance;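 note: plate controls were DMSO with enzyme for no effect and buffer wells lacking enzyme for full effect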
# Scp-1 MG ctr: counter-screen for Scp-1 inhibitors: colorimetric interference | shares compounds with Scp1 inh | Colorimetric interference counterscreen, malachite green absorbance 630 nm | apparent inhibition (interference), % at 20 µM | 2,500 tested, under 10 active | AID 540313;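 note: compounds added after enzyme reaction finished so only phosphate colour detection is probed; plate controls were DMSO wells with completed Scp-1 reaction for no effect and substrate wells lacking enzyme for full effect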
# Scp-1 Tm shift: Scp-1 (human) binding by thermal shift. shares compounds with Scp1 inh. Recombinant SCP1, Sypro Orange thermal shift Tm. thermal shift relative to vanadate control, % at 40 µM. 25% of 1,500 active. AID 540329;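 active = substances whose mean melting-temperature shift, as a percentage of the reference inhibitor's shift, reaches about 5.3%, limit read from the data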;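 note: 0% = Tm of DMSO wells and 100% = Tm with sodium orthovanadate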
# * hit, by the source's call; nt = not tested or not shown.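 Rule for the calls, unless noted: active = inhibition of at least 30% at 20 µM; inactive = the rest.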
SMILES,DNMT1 inh,LMPTP block,CSN deneddyl inh,STEP inh,SUMO1-SIM PPI,Scp1 inh,Scp1 confirm,Scp-1 MG ctr,Scp-1 Tm shift
CC(NC(=O)C1CCCN1S(=O)(=O)c1ccccc1)c1ccccc1 (stereo not drawn),-0.1,-1.5,1.0,-0.7,-1.0,-5.9,nt,nt,nt
COC(=O)c1ccccc1NC(=O)CSc1nc(N)cc(=O)[nH]1,47.4,1.5,0.6,2.8,6.4,56.7*,34.5*,-17.0,-0.2
O=C(O)CCN1C(=O)/C(=C\c2ccncc2)SC1=S,0.4,1.2,-2.0,-0.4,-26.0,-6.0,nt,nt,nt
COc1ccc(O)c(/C=N/NC(=S)Nc2cccc(S(=O)(=O)N(C)C)c2)c1,-12.5,1.2,-3.2,1.5,6.4,-16.9,nt,nt,nt
O=C(CN1C(=O)N/C(=C\c2ccccc2OCc2ccc(C(=O)O)cc2)C1=O)Nc1ccccc1F,5.9,28.6,6.9,8.4,-24.0,50.1*,78.2*,-8.7,-3.4
O=C(NN=C1CCCC1)c1cc(O)cc(O)c1,8.2,7.2,3.7,11.9,37.7,52.0*,53.5*,-1.0,-7.9
CNC(=S)N(CCc1c(C)[nH]c2ccc(OC)cc12)Cc1ccco1,-11.1,-0.4,5.3,0.7,-8.8,2.0,nt,nt,nt
CSc1nnc(-c2cc[n+](C)cc2)n1CCO,6.9,-5.0,-6.8,-4.3,-2.0,66.1*,9.7,-7.9,nt
COc1cc(C)ccc1OCc1cc(C(=O)N(Cc2c(C)nn(C)c2C)C2CC2)no1,-4.6,-0.8,0.0,3.2,1.4,-11.7,nt,nt,nt
COc1cccc(OC)c1Nc1nc(C)nc2c1nnn2Cc1ccccc1Cl,0.6,0.1,6.8,1.1,1.0,0.6,nt,nt,nt
O=C(Nc1nc2ccsc2c(=O)s1)c1ccc(F)cc1,12.0,64.8*,20.0,97.6*,0.9,95.7*,51.0*,-9.5,-6.4
S=c1cnc2ccccc2[nH]1,1.9,5.4,2.7,4.0,-10.8,-0.8,nt,nt,nt
COc1ccccc1N(CC(=O)Nc1ccc2c(c1)OCO2)S(=O)(=O)c1ccccc1,0.6,-1.3,5.0,-1.7,2.2,98.7*,18.6,-9.3,nt
COc1ccc(/C(C)=N/NC(=O)CNC(=O)/C=C\c2ccco2)cc1,18.6,-0.8,1.6,-0.5,-4.0,81.5*,64.5*,-11.8,-5.5
Cn1nnnc1Sc1ncnc2scc(-c3cccs3)c12,nt,nt,nt,nt,nt,58.2*,-2.9,-22.5,nt
COc1ccccc1C1SCCN1S(=O)(=O)c1ccccc1 (stereo not drawn),-1.7,-0.3,-1.9,2.0,-1.8,nt,nt,nt,nt
O/N=C(/CCc1ccccc1)c1ccc2c(c1)OCCO2,-1.7,-0.3,1.8,-2.3,-4.4,-0.4,nt,nt,nt
CCOc1c(Br)cc(Br)cc1/C=C1\SC(N)=NC1=O,16.9,0.2,3.7,2.2,2.9,85.1*,8.6,-13.1,nt
CCN(CC(=O)Nc1ccc(NC(C)=O)cc1)C(=O)/C=C/c1ccc(C)o1,1.9,-0.5,-3.4,-0.6,-9.8,-7.2,nt,nt,nt
Cc1ccc(NC(=O)CCc2nnc3ccc(NCc4ccco4)nn23)nc1,3.6,-0.7,2.6,-6.2,5.3,12.0,nt,nt,nt
CCOC(=O)c1ccc(/C=C2/C=C(c3ccccc3)N(c3ccc(Cl)c(C(=O)O)c3)C2=O)cc1,35.3,0.8,29.5,-3.1,27.3,51.9*,72.4*,-13.1,-6.5
O=C(NCc1ccc2c(c1)OCO2)C(=O)NCC1OCCN1S(=O)(=O)c1ccccc1 (stereo not drawn),-5.6,5.9,-3.3,-1.2,-18.8,-4.8,nt,nt,nt
O=C(COc1ncnc2ccccc12)c1ccc(Cl)cc1,-2.5,-0.8,-12.0,-0.6,-2.5,4.5,nt,nt,nt
COc1ccc(C=NNc2ccc([N+](=O)[O-])cc2S(=O)(=O)Nc2ccccc2C(=O)O)cc1OC,-22.0,2.0,6.7,-2.9,3.1,-3.9,nt,nt,nt
COc1ccc(NS(=O)(=O)c2cccc(C(=O)NNC(=O)c3cccn3C)c2)cc1,28.9,2.5,-0.3,-1.7,1.9,62.6*,64.8*,-9.5,6.8*
SMILES,DNMT1 inh,LMPTP block,CSN deneddyl inh,STEP inh,SUMO1-SIM PPI,Scp1 inh,Scp1 confirm,Scp-1 MG ctr,Scp-1 Tm shift
CC(C)CN(CC(C)C)S(=O)(=O)c1cc([N+](=O)[O-])ccc1N1CCCCCC1,2.6,4.5,1.6,5.2,-2.0,51.6*,-8.7,-12.3,nt
Cc1cc(C)n(-c2cccc(Cl)c2C#N)n1,1.3,-0.8,-0.8,-1.4,-6.9,-6.6,nt,nt,nt
CCOC(=O)c1c(NC(=O)COC(=O)c2ccc(NC(=O)CC#N)cc2)sc(C(=O)NC)c1C,-9.7,40.2,40.4*,1.4,57.2*,57.6*,61.6*,-13.4,-2.1
O=C(/C=C\c1cccs1)N1CCN(Cc2ccc3c(c2)OCO3)CC1,-3.3,0.3,4.3,-0.7,-6.2,-5.0,nt,nt,nt
Cc1nnc(SCC2=C(C(=O)O)N3C(=O)C(NC(=O)COc4ccccc4)C3SC2)s1 (stereo not drawn),8.6,1.0,4.5,1.8,12.7,68.4*,52.8*,-20.8,3.8
CC1(C)Cc2c(sc3[nH]c(=S)n(Cc4ccco4)c(=O)c23)CO1,1.6,-0.2,6.4,1.0,3.6,-6.6,nt,nt,nt
C(=C\c1ccccc1)/CN1CCN(Cc2nc(Cc3ccccc3)no2)CC1,10.2,-0.9,-2.2,-1.5,-2.5,53.2*,-5.6,-3.8,nt
CCOC(=O)N(O)c1ccc(C=Cc2ccccc2)cc1,10.3,4.8,6.4,2.3,-7.4,59.2*,50.4*,-7.6,-17.9
COCCCNC(=O)Cn1ccc(NC(=O)OCc2ccccc2)nc1=O,5.2,-3.0,-6.2,-1.0,-1.3,-2.3,nt,nt,nt
Cc1ccc(NC(=O)CSc2nc(-c3ccco3)nc3cc(=O)[nH]n23)c(Cl)c1,32.9,4.4,19.3,8.6,11.0,70.8*,48.1*,-15.3,-2.1
CCc1ccc(OC(C)C(=O)Nc2ccccc2C(=O)N2CCOCC2)cc1 (stereo not drawn),2.3,0.1,1.3,-2.8,-3.2,-0.7,nt,nt,nt
Cc1ccc(-c2csc(NCCn3c(C(F)(F)F)nc4ccccc43)n2)cc1,4.8,1.2,-2.0,1.9,1.7,58.5*,-23.4,-19.5,nt
COc1ccc(C(=O)OCC(=O)Nc2c(C)n(C)n(-c3ccccc3)c2=O)cc1,2.4,-1.4,3.8,-2.1,4.9,-5.0,nt,nt,nt
